Source: ChEMBL document CHEMBL3627676, “Modulation of disulfide dual ENKephalinase inhibitors (DENKIs) activity by a transient N-protection for pain alleviation by oral route” (Eur J Med Chem, 2015)
pKi: −log10 of the molar value. Calls of active or inactive are those of the source.

What was measured:
Mus musculus [1] = assay: Antiallodynic activity in OF1 mouse partial sciatic nerve ligation model assessed as increase in mechanical threshold to pressure at 50 mg/kg, po after 90 mins by von Frey test; type: functional
Procedure, shortened: (§1)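 PSNL in male OF1 mice (16–18 g): under isoflurane, a tight ligation placed around 33–50% of the right sciatic nerve. 50 mg/kg given by oral gavage in EtOH/0.5% methylcellulose (1.5/98.5). Paw withdrawal threshold (g) measured with von Frey filaments by up-down method before dosing and at 45, 90 and 150 min. n = 5–7 per group.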

Mus musculus [2] = assay: Analgesic activity in OF1 mouse assessed as decrease in hindpaw licking at 50 mg/kg ,po administered 150 mins prior to formalin challenge by formalin test; type: functional; parameters: scale not given: the % may be the effect or the level left
Procedure, shortened: (§2)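 Male OF1 mice, 25e32 g, 50 mg/kg given orally in ethanol/0.5% methylcellulose in water (1.5/98.5) before formalin. After 30 min adaptation, 20 µL of 5% formalin injected s.c. into the hindpaw. Licking/biting of the injected paw timed by stop-watch during the early phase (0–5 min). Analgesia (%) versus vehicle, n = 6–8 per group.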

Mus musculus [3] = assay: Analgesic activity in OF1 mouse assessed as decrease in hindpaw licking at 50 mg/kg ,po administered 210 mins prior to formalin challenge by formalin test relative to control; type: functional, organism-based; procedure, shortened: as §2
Mus musculus [4] = assay: Antiallodynic activity in OF1 mouse partial sciatic nerve ligation model assessed as increase in mechanical threshold to pressure at 50 mg/kg, po after 45 mins by von Frey test; type: functional; procedure, shortened: as §1
Mus musculus [5] = assay: Antinociceptive activity in po dosed OF1 mouse assessed as increase in jump latency by hot plate test; type: functional, organism-based
Procedure, shortened: (§3)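 Hot plate test in male OF1 mice (20–25 g). 150 mg/kg given per os in EtOH/PEG400/H2O (1/4/5). Jump latency recorded by stop-watch, cut-off 240 s, followed over time. Mean ± sem, n = 7–8 per group.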

Mus musculus [6] = assay: Antihyperalgesic activity in OF1 mouse partial sciatic nerve ligation model assessed as increase in […] threshold to thermal stimuli at 50 mg/kg, po measured upto 150 mins by planar test; type: functional, organism-based
Procedure, shortened: (§4)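 Male OF1 PSNL mice given 50 mg/kg orally in EtOH/0.5% methylcellulose in water (1.5/98.5). Thermal hyperalgesia assessed by plantar test as paw withdrawal to a thermal stimulus, expressed relative to the contralateral paw, at time points up to 150 min.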

Mus musculus [7] = assay: Antiallodynic activity in OF1 mouse partial sciatic nerve ligation model assessed as increase in mechanical threshold to pressure at 50 mg/kg, po after 150 mins by von Frey test; type: functional; procedure, shortened: as §1
Mus musculus [8] = assay: Antinociceptive activity in iv dosed OF1 mouse assessed as increase in jump latency by hot plate test; type: functional, organism-based
Procedure, shortened: (§5)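 Hot plate in male OF1 mice. 10 mg/kg given iv in EtOH/Cremophor/H2O (1/1/8) or EtOH/Tween 80/H2O (1/1/8). Jump latency recorded with a 240 s cut-off over a time course. n = 6 per group.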

Plasma [9] = assay: Drug level in Sprague-Dawley rat plasma treated with 1-(1-{2-[(1-Ethoxycarbonyloxy-ethoxycarbonylmethyl)-carbamoyl]-3-phenyl-propyldisulfanylmethyl}-3-methylsulfanyl-propylcarbamoyloxy)-ethyl isobutyrate at 800 uM incubated for 1 to 60 mins by LC/MS analysis; type: ADME, cell-free
Procedure, shortened: (§6)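 Prodrug at 800 µM final concentration incubated at 37 °C in male Sprague-Dawley rat plasma (heparin lithium; 66 mg protein/mL) for 1, 5, 15, 30 and 60 min. Reaction stopped with absolute EtOH. Parent and metabolites monitored by LC/MS, in triplicate.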

Mus musculus [10] = assay: Antihyperalgesic activity in OF1 mouse partial sciatic nerve ligation model assessed as increase in […] threshold to thermal stimuli at 50 mg/kg, po measured at 90 mins by planar test relative to control; type: functional; procedure, shortened: as §4
Mus musculus [11] = assay: Analgesic activity in OF1 mouse assessed as decrease in hindpaw licking at 50 mg/kg ,po administered 90 mins prior to formalin challenge by formalin test; type: functional; parameters: scale not given: the % may be the effect or the level left; procedure, shortened: as §2
Mus musculus [12] = assay: Analgesic activity in OF1 mouse assessed as decrease in hindpaw licking at 50 mg/kg ,po administered 20 mins prior to formalin challenge by formalin test; type: functional; parameters: scale not given: the % may be the effect or the level left; procedure, shortened: as §2
Mus musculus [13] = assay: Analgesic activity in OF1 mouse assessed as decrease in hindpaw licking at 50 mg/kg ,po administered 60 mins prior to formalin challenge by formalin test; type: functional; parameters: scale not given: the % may be the effect or the level left; procedure, shortened: as §2
Plasma [14] = assay: Prodrug conversion in Sprague-Dawley rat plasma assessed as formation of PL37 at 800 uM incubated for 1 to 60 mins by LC/MS analysis; type: ADME, cell-free; procedure, shortened: as §6
Mus musculus [15] = assay: Antinociceptive activity in OF1 mouse assessed as increase in jump latency at 10 mg/kg, iv by hot plate test; type: functional, organism-based; procedure, shortened: as §5
Plasma [16] = assay: Prodrug conversion in Sprague-Dawley rat plasma assessed as formation of 1-{1-[2-(Carboxymethyl-carbamoyl)-3-phenyl-propyldisulfanylmethyl]-3-methylsulfanyl-propylcarbamoyloxy}-ethyl isobutyrate at 800 uM incubated for 1 to 60 mins by LC/MS analysis; type: ADME, cell-free; procedure, shortened: as §6
Mus musculus [17] = assay: Analgesic activity in OF1 mouse assessed as decrease in hindpaw licking at 50 mg/kg ,po administered 120 mins prior to formalin challenge by formalin test; type: functional; parameters: scale not given: the % may be the effect or the level left; procedure, shortened: as §2
Mus musculus [18] = assay: Antinociceptive activity in OF1 mouse assessed as increase in jump latency at 150 mg/kg, po by hot plate test; type: functional, organism-based; procedure, shortened: as §3
Plasma [19] = assay: Prodrug conversion in Sprague-Dawley rat plasma assessed as formation of (S)-2-((S)-3-(((S)-2-amino-4-(methylthio)butyl)disulfanyl)-2-benzylpropanamido)propanoic acid at 800 uM incubated for 1 to 60 mins by LC/MS analysis; type: ADME, cell-free; procedure, shortened: as §6
Aminopeptidase N = Aminopeptidase N (Homo sapiens, UniProt P15144); assay: Inhibition of recombinant human Aminopeptidase N using L-Ala-beta-NA as substrate preincubated for 30 mins followed by substrate addition measured after 30 mins by fluorometry
Mus musculus [20] = assay: Antiallodynic activity in po dosed OF1 mouse partial sciatic nerve ligation model assessed as increase in mechanical threshold to pressure at 25 mg/kg, po after 30 mins by von Frey test; type: functional
Procedure, shortened: (§7)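 PSNL mice (male OF1, 16–18 g; partial sciatic ligation of 33–50% under isoflurane). Oral gavage at 12.5, 25 or 50 mg/kg in EtOH/0.5% methylcellulose (1.5/98.5). Von Frey up-down withdrawal thresholds measured on ipsilateral and contralateral paws before dosing and at 30, 60 and 120 min. Kruskal-Wallis with Dunn's test.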

Mus musculus [21] = assay: Antiallodynic activity in po dosed OF1 mouse partial sciatic nerve ligation model assessed as increase in mechanical threshold to pressure at 25 mg/kg, po after 60 mins by von Frey test; type: functional; procedure, shortened: as §7
Mus musculus [22] = assay: Antiallodynic activity in po dosed OF1 mouse partial sciatic nerve ligation model assessed as increase in mechanical threshold to pressure after 60 mins by von Frey test; type: functional, organism-based; procedure, shortened: as §7
Mus musculus [23] = assay: Antiallodynic activity in po dosed OF1 mouse partial sciatic nerve ligation model assessed as increase in mechanical threshold to pressure after 30 mins by von Frey test; type: functional, organism-based; procedure, shortened: as §7
Mus musculus [24] = assay: Antiallodynic activity in OF1 mouse partial sciatic nerve ligation model assessed as increase in mechanical threshold to pressure at 50 mg/kg, po after 45 to 60 mins by von Frey test; type: functional, organism-based
Mus musculus [25] = assay: Antiallodynic activity in po dosed OF1 mouse partial sciatic nerve ligation model assessed as increase in mechanical threshold to pressure after 120 mins by von Frey test; type: functional, organism-based; procedure, shortened: as §7
Mus musculus [26] = assay: Antiallodynic activity in po dosed OF1 mouse partial sciatic nerve ligation model assessed as increase in mechanical threshold to pressure at 25 mg/kg, po after 120 mins by von Frey test; type: functional; procedure, shortened: as §7
Neprilysin = Neprilysin (Homo sapiens, UniProt P08473); assay: Inhibition of recombinant human Neprilysin using Suc-Ala-Ala-Phe-AMC as substrate preincubated for 30 mins followed by substrate addition measured after 30 mins by fluorometry
Neprilysin, sequence (P08473 whole entry): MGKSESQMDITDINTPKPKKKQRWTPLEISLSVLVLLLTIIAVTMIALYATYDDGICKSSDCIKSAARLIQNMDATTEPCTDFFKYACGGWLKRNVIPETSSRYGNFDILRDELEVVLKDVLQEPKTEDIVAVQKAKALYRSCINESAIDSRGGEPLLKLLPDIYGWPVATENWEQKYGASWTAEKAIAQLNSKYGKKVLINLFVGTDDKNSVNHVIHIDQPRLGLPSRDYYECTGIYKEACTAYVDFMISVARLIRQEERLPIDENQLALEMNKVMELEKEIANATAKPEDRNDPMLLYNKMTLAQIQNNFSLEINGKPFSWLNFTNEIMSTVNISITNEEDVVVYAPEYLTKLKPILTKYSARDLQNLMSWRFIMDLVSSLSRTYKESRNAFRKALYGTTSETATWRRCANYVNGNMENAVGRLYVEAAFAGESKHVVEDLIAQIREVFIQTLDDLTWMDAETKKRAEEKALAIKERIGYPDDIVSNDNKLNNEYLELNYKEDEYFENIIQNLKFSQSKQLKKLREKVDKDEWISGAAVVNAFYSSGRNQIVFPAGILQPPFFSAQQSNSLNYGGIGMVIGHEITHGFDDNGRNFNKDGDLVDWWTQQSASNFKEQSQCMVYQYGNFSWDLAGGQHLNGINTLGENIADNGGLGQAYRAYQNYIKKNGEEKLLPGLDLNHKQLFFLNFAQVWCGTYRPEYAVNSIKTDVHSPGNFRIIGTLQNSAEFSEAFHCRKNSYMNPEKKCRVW

Aminopeptidase N, sequence (P15144 whole entry): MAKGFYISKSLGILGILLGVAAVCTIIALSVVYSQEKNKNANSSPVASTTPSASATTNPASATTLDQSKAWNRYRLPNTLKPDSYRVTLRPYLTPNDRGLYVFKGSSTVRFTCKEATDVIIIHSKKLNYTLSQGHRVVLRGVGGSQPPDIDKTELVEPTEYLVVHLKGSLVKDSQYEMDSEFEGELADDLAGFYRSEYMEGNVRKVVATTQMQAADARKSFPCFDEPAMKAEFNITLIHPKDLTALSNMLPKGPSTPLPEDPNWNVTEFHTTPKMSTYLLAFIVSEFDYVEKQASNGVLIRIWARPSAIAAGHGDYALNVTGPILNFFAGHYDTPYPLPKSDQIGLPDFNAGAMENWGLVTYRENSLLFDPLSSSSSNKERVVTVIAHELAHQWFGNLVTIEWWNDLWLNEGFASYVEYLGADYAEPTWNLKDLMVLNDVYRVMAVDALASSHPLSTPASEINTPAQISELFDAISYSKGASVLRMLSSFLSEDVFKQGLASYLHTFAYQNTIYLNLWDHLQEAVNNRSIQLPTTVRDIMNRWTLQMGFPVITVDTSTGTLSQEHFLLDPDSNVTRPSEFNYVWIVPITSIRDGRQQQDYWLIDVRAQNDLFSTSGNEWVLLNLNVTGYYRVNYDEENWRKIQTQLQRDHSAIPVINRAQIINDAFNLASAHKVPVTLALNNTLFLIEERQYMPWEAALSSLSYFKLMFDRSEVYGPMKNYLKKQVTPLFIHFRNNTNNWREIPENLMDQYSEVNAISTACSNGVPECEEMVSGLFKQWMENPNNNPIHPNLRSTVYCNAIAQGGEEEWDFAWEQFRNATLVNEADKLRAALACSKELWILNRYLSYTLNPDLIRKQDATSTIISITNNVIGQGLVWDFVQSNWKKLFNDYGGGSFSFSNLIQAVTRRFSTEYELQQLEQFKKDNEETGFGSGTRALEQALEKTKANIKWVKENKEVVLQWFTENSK

Structure (SMILES) | Activity (Mus musculus [2]) [%] | Activity (Mus musculus [3]) | Activity (Mus musculus [5]) | Activity (Mus musculus [8]) | Activity (Mus musculus [11]) [%] | also measured
CSCC[C@@H](CSSC[C@@H](Cc1ccccc1)C(=O)NCC(=O)O)NC(=O)OC(C)OC(=O)C(C)C (some centres undefined) | 31 | inactive | inactive | inactive | 34 | Activity (Mus musculus [1]): 56%; Activity (Mus musculus [4]): 64%; Activity (Mus musculus [6]): Active; Activity (Mus musculus [7]): 18%; Drug metabolism (Plasma [9]): metabolite_detected; Activity (Mus musculus [10]): 100%
CSCC[C@H](N)CSSC[C@@H](Cc1ccccc1)C(=O)NCC(=O)O |  |  | Active |  |  | Drug metabolism (Plasma [9]): metabolite_detected
C[S+]([O-])CC[C@H](N)CSSC[C@@H](Cc1ccccc1)C(=O)NCC(=O)OCc1ccccc1 (some centres undefined) |  |  | Active |  |  | 
CCOC(=O)OC(C)OC(=O)CNC(=O)[C@@H](CSSC[C@@H](N)CC[S+](C)[O-])Cc1ccccc1 (some centres undefined) |  |  | Active |  |  | 
CSCC[C@H](N)CSSC[C@@H](Cc1ccccc1)C(=O)NCC(=O)OCc1ccccc1 |  |  | Active |  |  | 
CCOC(=O)OC(C)OC(=O)CNC(=O)[C@@H](CSSC[C@H](CCSC)NC(=O)OC(C)OC(=O)C(C)C)Cc1ccccc1 (some centres undefined) | 30 | inactive |  |  | 32 | Activity (Mus musculus [12]): 25%; Activity (Mus musculus [13]): 56%; Drug metabolism (Plasma [14]): metabolite_notdetected; Activity (Mus musculus [15]): inactive; Drug metabolism (Plasma [16]): metabolite_detected; Activity (Mus musculus [17]): 31%; Activity (Mus musculus [18]): inactive; Drug metabolism (Plasma [19]): metabolite_detected
CC(OC(=O)N[C@@H](CC[S+](C)[O-])CSSC[C@@H](Cc1ccccc1)C(=O)NCC(=O)OCc1ccccc1)OC(=O)C(C)C (some centres undefined) | 38 | inactive | inactive | inactive | 39 | 
CC(OC(=O)N[C@@H](CC[S+](C)[O-])CSSCC1(C(=O)N[C@@H](CC(=O)O)C(=O)O)CCCC1)OC(=O)C(C)C (some centres undefined) | 47 | inactive | inactive | inactive | 46 | 
C[S+]([O-])CC[C@H](N)CSSCC1(C(=O)N[C@@H](CC(=O)O)C(=O)O)CCCC1 (some centres undefined) |  |  | Active |  |  | 
O=C(O)C[C@H](NC(=O)C1(CS)CCCC1)C(=O)O |  |  |  |  |  | pKi (Aminopeptidase N): < 5.00
C[S+]([O-])CC[C@H](N)CSSC[C@@H](Cc1ccccc1)C(=O)NCC(=O)O (some centres undefined) |  |  | Active |  |  | 
CCOC(=O)OC(C)OC(=O)CNC(=O)[C@@H](CSSC[C@@H](N)CCSC)Cc1ccccc1.O=C(O)/C=C/C(=O)O (some centres undefined) |  |  |  |  |  | Activity (Mus musculus [12]): 62%; Activity (Mus musculus [13]): 31%; Activity (Mus musculus [15]): Active; Activity (Mus musculus [17]): inactive; Activity (Mus musculus [18]): Active
CCOC(=O)OC(C)OC(=O)CNC(=O)[C@@H](CSSC[C@H](CC[S+](C)[O-])NC(=O)OC(C)OC(=O)C(C)C)Cc1ccccc1 (some centres undefined) | 38 | inactive | inactive | inactive | 39 | 
CC(OC(=O)N[C@@H](CC[S+](C)[O-])CSSC[C@@H](Cc1ccccc1)C(=O)NCC(=O)O)OC(=O)C(C)C (some centres undefined) | 38 | inactive | inactive | inactive | 39 | Activity (Mus musculus [20]): 40%; Activity (Mus musculus [21]): 52%; Activity (Mus musculus [22]): Dose-dependent effect; Activity (Mus musculus [23]): Dose-dependent effect; Activity (Mus musculus [24]): Active; Activity (Mus musculus [25]): Dose-dependent effect; Activity (Mus musculus [26]): 63%
C[S+]([O-])CC[C@H](N)CS (some centres undefined) |  |  |  |  |  | pKi (Neprilysin): < 5.00
CSCC[C@@H](CSSC[C@@H](Cc1ccccc1)C(=O)NCC(=O)OCc1ccccc1)NC(=O)OC(C)OC(=O)C(C)C (some centres undefined) | 26 | inactive | inactive | inactive | 34 | 
O=C(O)CNC(=O)C(CS)Cc1ccccc1 (centres undefined) [THIORPHAN] |  |  |  |  |  | pKi (Aminopeptidase N): < 5.00
